Results collected from several papers.
Protocols differ between the studies behind these lines.
Target: Serine/threonine-protein kinase Nek7 (NEK7, Homo sapiens, UniProt Q8TDX7)

`COc1cc(Nc2ncc(F)c(Nc3ccc4c(n3)NC(=O)C(C)(C)O4)n2)cc(OC)c1OC` has an inhibition of 100% (binding, competition with immobilised ligand; 10 µM).
The inhibition of `Cn1cc(-c2cc(F)cc(N3CCn4c(cc5c4CCCC5)C3=O)c2CO)cc(Nc2ccc(N3CCN(C4COC4)CC3)cn2)c1=O` is reported as 10% (enzyme activity, inhibitor; 0.1 µM).
With `COc1ncccc1-c1cnn2ccc(N3CCN(C(=O)OC(C)C)CC3)nc12` the remaining binding was 100% (binding, competition with immobilised ligand; 1 µM).
For `N#CC1(c2ccccn2)CCN(Cc2cc(C(=O)O)c(=O)n3ccccc23)CC1`, the remaining binding was 100% (cell-free assay, competition with immobilised ligand; 1 µM).
For `Nc1ncc(-c2nc(N3CCOCC3)nc(N3CCOCC3)n2)c(C(F)F)n1`, the remaining binding was 70% (binding, competition with immobilised ligand; 10 µM).
The remaining activity of `CC(C)(C)c1cc(C=C(C#N)C#N)cc(Br)c1O` is reported as 89.5% (enzyme activity, inhibitor; 0.5 µM).
`Cn1cc(-c2cccc(N3CCc4c(sc5c4CC(C)(C)C5)C3=O)c2CO)cc(Nc2ccncn2)c1=O` gave an inhibition of 1% (enzyme activity, inhibitor; 1 µM).
`O=c1[nH]c2ccccc2n1C1CCN(Cc2ccc(-c3[nH]c4cc5ncnc5cc4nc3-c3ccccc3)cc2)CC1` has a remaining signal of 99.6% (cell-free assay; 0.5 µM).
`Cn1cncc1[C@](O)(COc1ccc(C#N)cc1-c1ccc(OC(F)(F)F)cc1)c1ccc(C#N)cc1` gave a remaining binding of 46% (cell-free assay, competition with immobilised ligand; 1 µM).
With `Cc1nn(C)cc1-c1nc2c(N3CCN(Cc4ccc(Cl)cc4)CC3)c(Cl)cnc2[nH]1` the remaining binding was 100% (binding, competition with immobilised ligand; 1 µM).
